This is an account of results in PMC4160279 (Journal of the American Chemical Society, 2014).

Usually Kd stands for a measure of binding affinity in units of concentration. The low end stands for a tighter complex, the high end for a looser complex.

Bounds are passed on as bounds.

The target in one assay is T1, P dimer VA115 (Human calicivirus NLV/VA98115/1998, UniProt Q91H12).
T1 sequence (Q91H12 227-545): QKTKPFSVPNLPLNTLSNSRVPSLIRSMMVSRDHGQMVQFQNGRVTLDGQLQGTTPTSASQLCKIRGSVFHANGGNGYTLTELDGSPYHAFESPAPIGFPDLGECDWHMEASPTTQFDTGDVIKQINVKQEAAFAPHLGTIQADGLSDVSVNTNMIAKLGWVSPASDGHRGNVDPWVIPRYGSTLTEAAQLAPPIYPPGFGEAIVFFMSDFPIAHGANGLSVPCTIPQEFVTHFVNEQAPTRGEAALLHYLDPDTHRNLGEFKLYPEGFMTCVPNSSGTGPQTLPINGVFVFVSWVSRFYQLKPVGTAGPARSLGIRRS
The experiment in a line: Direct ESI-MS assay. Type of assay: binding. To be noted: n = 3. The method in brief:
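Recombinant P dimer (P domain residues 222–539, made in E. coli via a GST fusion system) was titrated with at least four initial oligosaccharide concentrations, in triplicate. Example mix: 12 μM dimer, 80 μM ligand, 4 μM reference protein. Bound/free abundance ratios were taken as solution ratios after nonspecific-binding correction. Ka,int was fitted assuming two independent, equivalent sites.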

The test system of another assay is NoV VA115 P dimer. Nature of the assay: Direct ESI-MS assay, NoV VA115 P dimer. Details: species or system human NoV VA115 (GI.3). To be noted: intrinsic (per binding site) association constant; aqueous ammonium acetate (200 mM), pH 7, 25 °C. The method in brief: (§1)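 Recombinant P dimer, buffer-exchanged into ammonium acetate and quantified by UV, was mixed (e.g., 12 μM) with ganglioside oligosaccharide (e.g., 80 μM) and reference protein (4 μM). Nanoelectrospray in negative ion mode used capillary −0.8 kV, cone 60 V and source 60 °C. Runs covered ≥4 initial ligand concentrations in triplicate. Ka,int came from bound/free abundance ratios, corrected for nonspecific binding, with two equivalent sites.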

In a further assay the test system is NoV VA387 P dimer. Nature of the assay: Direct ESI-MS assay, NoV VA387 P dimer. Further details: species or system human NoV VA387 (GII.4). Particulars: intrinsic (per binding site) association constant; aqueous ammonium acetate (200 mM), pH 7, 25 °C. The method in brief:
as §1

Regarding `CC(=O)N[C@H]1[C@H](O[C@@H]2[C@H](O[C@]3(C(=O)O)C[C@H](O)[C@@H](NC(C)=O)[C@H]([C@H](O)[C@@H](CO)O[C@]4(C(=O)O)C[C@H](O)[C@@H](NC(C)=O)[C@H]([C@H](O)[C@H](O)CO)O4)O3)[C@@H](O)[C@H](O[C@H]3[C@H](O)[C@@H](O)C(O)O[C@@H]3CO)O[C@@H]2CO)O[C@H](CO)[C@H](O)[C@@H]1O[C@@H]1O[C@H](CO)[C@H](O)[C@H](O)[C@H]1O` (stereo partly shown) [GD1b, GD1b ganglioside oligosaccharide (Galb1-3GalNAcb1-4(Neu5Aca2-8Neu5Aca2-3)Galb1-4Glc)], the Kd on P dimer VA115 is 2.94 mM. For `CC(=O)N[C@H]1[C@H](O[C@@H]2[C@H](O[C@]3(C(=O)O)C[C@H](O)[C@@H](NC(C)=O)[C@H]([C@H](O)[C@@H](CO)O[C@]4(C(=O)O)C[C@H](O)[C@@H](NC(C)=O)[C@H]([C@H](O)[C@H](O)CO)O4)O3)[C@@H](O)[C@H](O[C@H]3[C@H](O)[C@@H](O)C(O)O[C@@H]3CO)O[C@@H]2CO)O[C@H](CO)[C@H](O)[C@@H]1O[C@@H]1O[C@H](CO)[C@H](O)[C@H](O)[C@H]1O` (stereo partly shown) [GD1b], the “Ka,int P dimer VA115” value in the assay on NoV VA115 P dimer is given as 340 ± 50 M^–1. The “Ka,int P dimer VA387” value in the assay with NoV VA387 P dimer is “do not show any detectable binding”.

For the compound `CC(=O)N[C@H]1[C@H](O[C@@H]2[C@H](O[C@]3(C(=O)O)C[C@H](O)[C@@H](NC(C)=O)[C@H]([C@H](O)[C@@H](CO)O[C@]4(C(=O)O)C[C@H](O)[C@@H](NC(C)=O)[C@H]([C@H](O)[C@H](O)CO)O4)O3)[C@@H](O)[C@H](O[C@H]3[C@H](O)[C@@H](O)C(O)O[C@@H]3CO)O[C@@H]2CO)O[C@H](CO)[C@H](O)[C@@H]1O` (stereo partly shown) [GD2], the “Ka,int P dimer VA115” value with NoV VA115 P dimer is reported as 700 ± 140 M^–1. In the assay with NoV VA387 P dimer, the “Ka,int P dimer VA387” value was 150 ± 60 M^–1. Taken in the same sequence, the figures for `CC(=O)N[C@H]1[C@H]([C@H](O)[C@H](O)CO)O[C@@](O[C@H](CO)[C@@H](O)[C@@H]2O[C@@](O[C@H]3[C@@H](O)[C@@H](CO)O[C@@H](O[C@H]4[C@H](O)[C@@H](O)C(O)O[C@@H]4CO)[C@@H]3O)(C(=O)O)C[C@H](O)[C@H]2NC(C)=O)(C(=O)O)C[C@@H]1O` (stereo partly shown) [GD3] were 420 ± 140 M^–1 and 340 ± 60 M^–1. `CC(=O)N[C@H]1[C@H](O[C@@H]2[C@H](O[C@]3(C(=O)O)C[C@H](O)[C@@H](NC(C)=O)[C@H]([C@H](O)[C@H](O)CO)O3)[C@@H](O)[C@H](O[C@H]3[C@H](O)[C@@H](O)C(O)O[C@@H]3CO)O[C@@H]2CO)O[C@H](CO)[C@H](O)[C@@H]1O[C@@H]1O[C@H](CO)[C@H](O)[C@H](O)[C@H]1O` (stereo partly shown) [GM1a]: the “Ka,int P dimer VA115” value in the assay on NoV VA115 P dimer is on record as 400 ± 140 M^–1. In addition, the “Ka,int P dimer VA387” value in the assay with NoV VA387 P dimer is listed as 350 ± 80 M^–1. Taken in the same sequence, the figures for `CC(=O)N[C@H]1[C@H](O[C@@H]2[C@H](O)[C@@H](O)[C@H](O[C@H]3[C@H](O)[C@@H](O)C(O)O[C@@H]3CO)O[C@@H]2CO)O[C@H](CO)[C@H](O)[C@@H]1O[C@@H]1O[C@H](CO)[C@H](O)[C@H](O[C@]2(C(=O)O)C[C@H](O)[C@@H](NC(C)=O)[C@H]([C@H](O)[C@H](O)CO)O2)[C@H]1O` (stereo partly shown) [GM1b] were 480 ± 110 M^–1 and 180 ± 60 M^–1. Taken in the same sequence, the figures for `CC(=O)N[C@H]1[C@H](O[C@@H]2[C@H](O[C@]3(C(=O)O)C[C@H](O)[C@@H](NC(C)=O)[C@H]([C@H](O)[C@H](O)CO)O3)[C@@H](O)[C@H](O[C@H]3[C@H](O)[C@@H](O)C(O)O[C@@H]3CO)O[C@@H]2CO)O[C@H](CO)[C@H](O)[C@@H]1O` (stereo partly shown) [GM2] were 700 ± 200 M^–1 and 360 ± 90 M^–1.

With `CC(=O)N[C@H]1[C@H](O[C@@H]2[C@H](O[C@]3(C(=O)O)C[C@H](O)[C@@H](NC(C)=O)[C@H]([C@H](O)[C@H](O)CO)O3)[C@@H](O)[C@H](O[C@H]3[C@H](O)[C@@H](O)C(O)O[C@@H]3CO)O[C@@H]2CO)O[C@H](CO)[C@H](O)[C@@H]1O[C@@H]1O[C@H](CO)[C@H](O)[C@H](O[C@]2(C(=O)O)C[C@H](O)[C@@H](NC(C)=O)[C@H]([C@H](O)[C@@H](CO)O[C@]3(C(=O)O)C[C@H](O)[C@@H](NC(C)=O)[C@H]([C@H](O)[C@H](O)CO)O3)O2)[C@H]1O` (stereo partly shown) [GT1a, GT1a ganglioside oligosaccharide (Neu5Aca2-8Neu5Aca2-3Galb1-3GalNAcb1-4(Neu5Aca2-3)Galb1-4Glc)], the “Ka,int” value at P dimer VA115 amounted to 210 ± 70 M⁻¹.

For `CC(=O)N[C@H]1[C@H](O[C@@H]2[C@H](O[C@]3(C(=O)O)C[C@H](O)[C@@H](NC(C)=O)[C@H]([C@H](O)[C@H](O)CO)O3)[C@@H](O)[C@H](O[C@H]3[C@H](O)[C@@H](O)C(O)O[C@@H]3CO)O[C@@H]2CO)O[C@H](CO)[C@H](O)[C@@H]1O[C@@H]1O[C@H](CO)[C@H](O)[C@H](O[C@]2(C(=O)O)C[C@H](O)[C@@H](NC(C)=O)[C@H]([C@H](O)[C@@H](CO)O[C@]3(C(=O)O)C[C@H](O)[C@@H](NC(C)=O)[C@H]([C@H](O)[C@H](O)CO)O3)O2)[C@H]1O` (stereo partly shown) [GT1a], the “Ka,int P dimer VA115” value in the assay with NoV VA115 P dimer was found to be 210 ± 70 M^–1. Further, the “Ka,int P dimer VA387” value in the assay on NoV VA387 P dimer was “do not show any detectable binding”. Consider `CC(=O)N[C@H]1[C@H](O[C@@H]2[C@H](O[C@]3(C(=O)O)C[C@H](O)[C@@H](NC(C)=O)[C@H]([C@H](O)[C@@H](CO)O[C@]4(C(=O)O)C[C@H](O)[C@@H](NC(C)=O)[C@H]([C@H](O)[C@@H](CO)O[C@]5(C(=O)O)C[C@H](O)[C@@H](NC(C)=O)[C@H]([C@H](O)[C@H](O)CO)O5)O4)O3)[C@@H](O)[C@H](O[C@H]3[C@H](O)[C@@H](O)C(O)O[C@@H]3CO)O[C@@H]2CO)O[C@H](CO)[C@H](O)[C@@H]1O[C@@H]1O[C@H](CO)[C@H](O)[C@H](O)[C@H]1O` (stereo partly shown) [GT1c], for which the “Ka,int P dimer VA115” value in the assay on NoV VA115 P dimer turned out to be 260 ± 110 M^–1. Besides, in the assay with NoV VA387 P dimer, the “Ka,int P dimer VA387” value is given as less than 100 M^–1. Taken in the same sequence, the figures for `CC(=O)NC1C(OC2C(CO)OC(OC3C(CO)OC(O)C(O)C3O)C(O)C2OC2(C(=O)O)CC(O)C(NC(C)=O)C(C(O)C(CO)OC3(C(=O)O)CC(O)C(NC(C)=O)C(C(O)C(CO)OC4(C(=O)O)CC(O)C(NC(C)=O)C(C(O)C(O)CO)O4)O3)O2)OC(CO)C(O)C1O` (stereo not shown) [GT2] were 230 ± 50 M^–1 and less than 100 M^–1. In the case of `CC(=O)NC1C(O)CC(OC(CO)C(O)C2OC(OC(CO)C(O)C3OC(OC4C(O)C(CO)OC(OC5C(CO)OC(O)C(O)C5O)C4O)(C(=O)O)CC(O)C3NC(C)=O)(C(=O)O)CC(O)C2NC(C)=O)(C(=O)O)OC1C(O)C(O)CO` (stereo not shown) [GT3, GT3 ganglioside oligosaccharide (Neu5Aca2-8Neu5Aca2-8Neu5Aca2-3Galb1-4Glc)], the Kd at P dimer VA115 was 3.23 mM. In the case of `CC(=O)NC1C(O)CC(OC(CO)C(O)C2OC(OC(CO)C(O)C3OC(OC4C(O)C(CO)OC(OC5C(CO)OC(O)C(O)C5O)C4O)(C(=O)O)CC(O)C3NC(C)=O)(C(=O)O)CC(O)C2NC(C)=O)(C(=O)O)OC1C(O)C(O)CO` (stereo not shown) [GT3], the “Ka,int P dimer VA115” value in the assay on NoV VA115 P dimer was 310 ± 150 M^–1. Moreover, the “Ka,int P dimer VA387” value in the assay on NoV VA387 P dimer is “do not show any detectable binding”. Taken in the same sequence, the figures for `CC(=O)NC1C(O)CC(OC2C(O)C(OC3C(CO)OC(O)C(O)C3O)OC(CO)C2OC2OC(CO)C(O)C(OC3OC(CO)C(O)C(O)C3OC3OC(C)C(O)C(O)C3O)C2NC(C)=O)(C(=O)O)OC1C(O)C(O)CO` (stereo not shown) [fucosyl-GM1] were 600 ± 130 M^–1 and 460 ± 150 M^–1.
